Bioassay records: PubChem BioAssay, several laboratories
Shown are actives, neighbours in structure and some others; about 1.9% of the full set was active somewhere.
HDAC3 inh – blocks human histone deacetylase 3; O15379; recombinant HDAC3, fluorogenic peptide/trypsin coupled, fluorescence; inhibition, % at 8.3 µM; hit rate 0.15% among 320,000; in the data active means inhibition above about 26%, passing the limit was not always enough; inconclusive means no clear call, values can overlap the other calls
Target sequence (O15379 whole entry, looked up): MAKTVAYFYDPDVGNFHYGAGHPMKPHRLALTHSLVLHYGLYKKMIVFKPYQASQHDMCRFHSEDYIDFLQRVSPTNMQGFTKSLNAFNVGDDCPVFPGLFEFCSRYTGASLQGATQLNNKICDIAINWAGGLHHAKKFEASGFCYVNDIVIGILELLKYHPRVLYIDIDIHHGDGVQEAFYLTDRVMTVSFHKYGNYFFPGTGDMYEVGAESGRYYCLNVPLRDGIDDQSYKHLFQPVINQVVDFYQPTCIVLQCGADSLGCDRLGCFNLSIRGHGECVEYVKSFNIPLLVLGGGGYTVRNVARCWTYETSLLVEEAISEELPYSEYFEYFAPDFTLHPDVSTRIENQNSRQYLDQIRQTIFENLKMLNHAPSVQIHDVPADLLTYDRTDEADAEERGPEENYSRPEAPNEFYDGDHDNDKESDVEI
Runt-SMMHC FRET – inhibitors of human RUNX1 Runt domain binding to CBFb-SMMHC; Cerulean-Runt/Venus-CBFb-SMMHC FRET ratio 530/480, 1 h; inhibition, % at 20 µM; hit rate 0.74% among 220,000; AID 1434;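 active means mean inhibition across duplicate retests at 20 µM reaching about 50%, limit read from the data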;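 further: inhibitors lower the FRET ratio by blocking Runt binding to CBFb-SMMHC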
LANA-H2B inh – blocks KSHV LANA binding to histone H2A/H2B | Q9QR71 | cell-free LANA-H2A/H2B peptide, fluorescence polarization | inhibition, % (test concentration not listed) | hit rate 0.6% among 320,000; in the data active means inhibition mostly above about 10%, no sharp cut-off; inactive means mostly below about 6.7%
RanGTP-Imp inh – disruptors of Ran-importin-beta complex formation – biochemical, FRET, CFP-Ran, YFP-importin-beta, homogeneous, primary screen; cell-free CFP-Ran/YFP-importin-beta FRET ratio; inhibition, % (no concentration beside the values); hit rate 1.1% among 300,000; AID 2216;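 active means more than half of the replicate wells show a fall in the fluorescence ratio signal beyond about 16%, limit read from the data, passing the limit was not always enough; inconclusive means exactly half of the replicate wells pass the set limit; inactive means fewer than half of replicates pass the limit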
CaV13 ICDI inh – Primary screen for inhibitors of IQ motif and Ca2+-dependent inactivation inhibitor domain binding in CACNA1D, Förster resonance energy transfer in living cells, … | HEK cells, CFP/YFP FRET ICDI-IQ, plate reader, 10 min; percent FRET-ratio fall versus neutral wells | inhibition, % at 12.3 µM | hit rate 0.098% among 340,000;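 active means mean replicate inhibition of at least 30% and at least 1% of replicates passing that level; inconclusive means only one of the two criteria is met; inactive means neither criterion is met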
Runt-CBFb FRET – inhibitors of human RUNX1 Runt domain binding to CBFb. hit rate 0.46% among 220,000. AID 1496. Q01196+Q13951. Cerulean-Runt/Venus-CBFb FRET ratio 530/480, 1 h. inhibition, % at 20 µM;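 active means inhibition over about 50% at 20 µM in the single-dose screen, limit read from the data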
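Assay system: Cerulean-Runt domain / Medium: Tris 50 mM pH 7.5, KCl, K2SO4, 0.01% BSA / Timing: protein complex preformed 1 h, compound exposure 1 h, room temperature, dark / Measured by: FRET, excitation 422 nm, emission at 530 and 480 nm / Evaluation: loss of energy transfer signal / Control set: 5 µM unlabeled CBFb as full-inhibition high control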
A number is an active result; . = inactive; ? = inconclusive; / = no result shown.

SMILES	HDAC3 inh	Runt-SMMHC FRET	LANA-H2B inh	RanGTP-Imp inh	CaV13 ICDI inh	Runt-CBFb FRET
COc1ccc(OC)c(-n2c(C)cc(/C=C3\C(=N)N4N=C(CC(=O)N5CCOCC5)SC4=NC3=O)c2C)c1	.	/	.	.	.	/
COc1ccc(N2CCN(C(c3cccs3)C(C)NC(=O)c3ccc4c(c3)OCO4)CC2)cc1 (stereo not given)	.	.	.	.	.	.
Cc1ccc(OCC(=O)Nc2ccncc2)cc1	.	/	.	.	.	/
COc1cccc2c(=O)c3c([nH]c12)OC(C)(C)C3	.	/	.	.	.	/
O=C(c1ccco1)N1CCN(c2cc(=O)n(C3CCCCC3)c(=O)[nH]2)CC1	.	.	.	.	.	.
CCN(C(=O)c1ccc2c(Cl)c3c(nc2c1)CCC3)c1cccc(C)c1	/	.	/	/	/	.
O=C(O)Cn1cnc2scc(-c3cccs3)c2c1=O	.	.	.	.	.	/
Cc1c(C(N)=O)sc2ncn(CC(=O)N3CCC(C)CC3)c(=O)c12	.	.	.	.	.	.
Cc1cc(C)n(-c2nc3ccccc3n3c(C)nnc23)n1	.	.	.	.	.	.
CCNC(=O)CSc1nc2ccccc2c(=O)n1CCCOC(C)C	.	.	.	.	.	.
CC(C)(C)OC(=O)N1CC=C2C(C#N)=C(N)C(C#N)(C#N)C(c3cccs3)C2C1 (stereo not given)	.	.	.	.	.	.
Cc1ccc(NC(=S)N2CCCC(CO)C2)c(C)c1 (stereo not given)	.	.	30	?	.	.
Cc1nc2ccc(Cl)cc2[nH]1	/	/	/	/	.	/
COc1cc2ccccc2cc1C(=O)Nc1nccs1	.	/	20.2	.	.	/
COc1ccc(Nc2nc(N)nc(CSc3nncn3C)n2)cc1	.	.	.	.	.	.
O=C(CN(Cc1ccccc1)S(=O)(=O)c1ccc(Cl)cc1)NCC1CCCO1 (stereo not given)	.	/	14	.	.	/
Cc1cc(C)cc(NC(=S)N2CCN(c3ncccn3)CC2)c1	.	.	21	.	.	.
CCN(CC(=O)NCc1ccc(Cl)cc1)C(=O)/C=C/c1cccs1	.	.	.	.	.	.
COCCNC(=O)/C(C#N)=C/c1c(N2CCN(C)CC2)nc2ccccn2c1=O	.	/	.	97.4	.	/
CCCCn1c2nc3ccccc3nc2c2c(=N)oc(C)nc21	/	79	/	/	.	.
CC(C)Oc1ccc(Cl)cc1Nc1nc(NCCO)nc(N2CCCC2)n1	28.1	/	.	.	.	/
O=C(O)c1ccc(N2N=C(c3ccccc3)CC2c2ccccc2)cc1 (stereo not given)	.	/	.	.	115.2	/
CCCCn1nc(NC(=O)CCC)c2cc3cc(OC)ccc3nc21	.	/	.	71	.	/
COC(=O)/C(C#N)=C/c1c(N2CCCCCC2)nc2ccccn2c1=O	.	/	.	.	.	/
COc1ccc(-n2c(=S)[nH]c3cc(C(=O)Nc4cccc(C)c4)ccc3c2=O)cc1	.	.	.	.	.	.
SMILES	HDAC3 inh	Runt-SMMHC FRET	LANA-H2B inh	RanGTP-Imp inh	CaV13 ICDI inh	Runt-CBFb FRET
O=C(CSc1ncnc2ccccc12)NCc1ccco1	.	.	.	.	.	.
CC1C(=O)CC(c2ccco2)NC1c1ccco1 (stereo not given)	/	.	/	/	/	.
COc1cccc(C2C=C(c3ccc(Br)s3)Nc3ncnn32)c1OC (stereo not given)	.	63	.	.	/	.
COc1cc(/C=C2\SC(=O)N(CC(=O)Nc3ccccc3F)C2=O)cc(Cl)c1O	.	/	.	.	.	/
CCCn1c(NCc2cc(C)ccc2O)nc2ccccc21	.	.	.	27.6	.	.
COc1cc(/C=C/C(=O)N2CCN(C(=O)/C=C/c3cc(OC)c(OC)c(OC)c3)CC2)cc(OC)c1OC	.	/	.	.	/	/
COc1ccc(/C=N/NC(=O)c2nc(-c3ccccc3)n(-c3ccccc3)n2)cc1	.	.	.	.	.	.
C/C(CC(=O)Nc1ccc(F)cc1)=N\NC(=O)c1ccccn1	.	.	.	179	.	.
CCCOc1ccc(C2C3=C(CCCC3=O)N(CC(=O)O)C3=C2C(=O)CCC3)cc1OCC	.	/	.	.	.	/
Cc1ccc2c(cnn2C(=O)CCCC(=O)NCc2ccc(Cl)cc2)c1	.	/	.	26	.	/
CCOC(=O)C1=C(CC)Nc2ccccc2N=C1NC(=O)c1cccc(S(=O)(=O)N2CCOCC2)c1	.	/	.	/	.	/
COC(=O)c1c(=O)n(O)c2ccc(OC)cc2[n+]1[O-]	.	.	55	.	/	.
Cc1cccc(Nc2nc(N)nc(CCl)n2)c1C	.	.	.	.	.	.
Cc1ccc(NC(=O)CCC(=O)N/N=C/c2ccc([N+](=O)[O-])o2)cc1C	.	.	.	21	.	.
COc1ccc(N2CSC3=C(C#N)C(c4ccc(OC)c(OC)c4)CC(=O)N3C2)c(OC)c1 (stereo not given)	40	.	.	.	.	.
O=c1[nH]c(NCCO)c(N=Cc2ccccc2)c(=O)[nH]1	.	/	.	163.9	.	/
Cc1ccsc1C(=O)N1CCC(N2CCC(C(=O)NCC3CCCO3)CC2)CC1 (stereo not given)	.	.	.	.	.	.
O=C1/C(=C/N(C(=O)c2ccco2)c2ccc(Br)cc2)Sc2ccccc21	.	.	.	25.0	/	.
COc1cc2c3nnc(-c4ccc(F)cc4)c-3cn(Cc3ccc(C)cc3)c2cc1OC	.	.	.	.	.	.
COc1ccccc1NC(=S)N/N=C/c1ccc(O)cc1	.	.	.	.	.	.
O=C(O)CN1C(=O)C2C3CC(C2C1=O)C1C(c2ccc(F)cc2)c2sc(=O)[nH]c2SC31 (stereo not given)	.	.	.	79	.	.
COC(=O)C1Sc2[nH]c(=O)sc2C2c3ccccc3OC(=O)C12 (stereo not given)	.	.	.	60.5	.	.
Cc1nc2cc(N3CCCCC3)c(NC(=O)c3ccncc3)cc2c(=O)n1Cc1ccccc1	/	.	/	/	.	.
CCNC(=O)/C(C#N)=C/c1c(N2CCN(c3cccc(Cl)c3)CC2)nc2c(C)cccn2c1=O	.	/	.	.	.	/
CCn1c(C)c(C(C)=O)c(N2CCCCC2)nc1=S	.	.	.	.	.	.
COc1ccc(-n2c3nc4ccccc4nc3c3c(=N)oc(C)nc32)cc1	.	129	.	.	.	66
O=C(CN(Cc1ccccc1)S(=O)(=O)c1ccc(Br)cc1)NCC1CCCO1 (stereo not given)	.	/	.	.	.	/
Cc1cc(C(=O)O)ccc1-c1ccc(/C=C2\NC(=O)N(Cc3ccc(F)cc3)C2=O)o1	/	80	.	65	.	116
